pIC50: −log10 of the molar value. Converted amounts (≈) assume the structure as drawn. Read-outs that look alike come from different tables or passages of the source. Each block holds one compound with its values, some of them ahead of it.
Assays:
S. aureus ATCC 29213 [1] = assay: MIC, CLSI broth microdilution; assay type: cell-based, Staphylococcus aureus; settings: for antibacterial activity relative to FA: S. aureus ATCC 29213, MIC; for MIC fold worse than FA: S. aureus ATCC 29213
Method in brief: (§1)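 Broth microdilution followed CLSI, in cation-adjusted Mueller-Hinton broth in round-bottom wells, run in biological triplicate. Reference strains came from ATCC.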

[2] = system: human foreskin fibroblast-1 cells (HFF-1); assay: Cell viability, Alamar Blue, 72 h; assay type: cell-based
Method in brief: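 HFF-1 fibroblasts were grown in DMEM with 15% fetal bovine serum, 100 μg/mL penicillin and 100 μg/mL streptomycin at 37 °C under 5% CO2. Cells were harvested, seeded and left to adhere. They were exposed to compounds in DMSO (1% final) for 72 h, and viability was then read by Alamar Blue. Raptinal (20 μM) served as the dead control.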

[3] = system: 29 clinical isolates of S. aureus; assay: MIC against multidrug-resistant clinical isolates of S. aureus; assay type: cell-based, Staphylococcus aureus; settings: 29 multidrug-resistant clinical isolates
E. faecium ATCC 19434 = assay: MIC against sensitive E. faecium; assay type: cell-based, Enterococcus faecium
Method in brief: as §1

[4] = system: six clinical isolates of E. faecium (VRE); assay: MIC against clinical isolates of E. faecium; assay type: cell-based, Enterococcus faecium; settings: for activity against VRE clinical isolates: E. faecium clinical isolates with high levels of vancomycin resistance
S. aureus (FA-32X-B) = assay: Neutropenic thigh infection burden study, FA-resistant strain; assay type: in vivo, CD-1 mice; settings: 50 mg/kg IP at 1, 2, 3 h postinfection, 8 h postinfection
[5] = mouse, in vivo
[6] = system: clinical isolates of S. aureus / staphylococci resistant to FA; settings: cited from earlier work
[7] = system: S. aureus strains in the United States; settings: analysis conducted in 2011; cited from earlier work
[8] = human, in vivo; cited from earlier work
[9] = system: FA-resistant strains of S. aureus ATCC 29213; assay type: cell-based, Staphylococcus aureus
[10] = system: strains of S. aureus ATCC 29213 resistant to FA-CP; assay: MIC against FA-CP-resistant mutant strains; assay type: cell-based, Staphylococcus aureus
S. aureus ATCC 29213 [11] = assay: Resistance frequency, large inoculum method; assay type: cell-based, Staphylococcus aureus; settings: 2, 4, 8, 16, 32X the MIC
S. aureus = assay: MIC shift in 50% human serum; assay type: cell-based, Staphylococcus aureus
Method in brief: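 The CLSI broth microdilution MIC in cation-adjusted Mueller-Hinton broth was repeated against S. aureus with 50% human serum (ultrafiltrate, 30K Dalton membrane-filtered, unspecified gender) in the medium. Testing was in biological triplicate.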

S. aureus ATCC BAA-1721 = assay: MIC against S. aureus strain harboring the fusC gene; assay type: cell-based, Staphylococcus aureus; settings: S. aureus ATCC BAA-1721, fusC gene
[12] = Mouse maximum tolerated dose / tolerability

SMILES: CC(=O)O[C@H]1C[C@@]2(C)[C@@H](C[C@@H](O)[C@H]3[C@@]4(C)CC[C@@H](O)[C@@H](C)[C@@H]4CC[C@@]32C)/C1=C(\CCC=C(C)C)C(=O)O [FA, Fusidic acid, reference compound]
- MIC (S. aureus ATCC 29213 [1]; Staphylococcus aureus, ATCC29213): 0.125 µg/mL (≈ 0.242 µM)
- pIC50 ([2]; Homo sapiens, HFF-1, 72 h): < 4.30
- activity against clinical isolates of S. aureus [3]: no cross-resistance with vancomycin and retained potent activity
- MIC (E. faecium ATCC 19434; Enterococcus faecium, ATCC19434): 2 µg/mL (≈ 3.87 µM)
- activity against VRE clinical isolates [4]: retained potent activity
- bacterial burden in thigh (S. aureus (FA-32X-B)): no efficacy
- tolerability in mice, multiple doses [5]: well tolerated
- increase in MIC upon resistance ([6]; L461K mutation): > 2048 fold
- MIC ([6]; S. aureus clinical strains with EF-G L461K mutation): > 256 µg/mL
- MIC ([6]; five S. aureus clinical isolates with EF-G V90I, H457Q, L461K, A655V): > 256 µg/mL
- MIC range ([6]; staphylococcal clinical isolates that carry the fusC gene): 2 to 64 µg/mL
- MIC range ([6]; strains that possess the fusB gene): 4 to 1024 µg/mL
- S. aureus strains susceptible to FA [7]: 99.7%
- Cmax [8]: greater than 130 μg/mL
- half-life [8]: 10 to 14 h

SMILES: CC(=O)OC1CC2(C)C(CC(O)C3C4(C)CCC(O)C(C)C4CCC32C)C1=C(CCC=C1CCCC1)C(=O)O (stereo not shown) [FA-CP]
- MIC (S. aureus ATCC 29213 [1]; S. aureus ATCC 29213, CLSI): 0.125 µg/mL (≈ 0.23 µM)
- antibacterial activity relative to FA (S. aureus ATCC 29213 [1]): equipotent activity to FA
- improvement in activity against FA-resistant strains relative to FA ([9]; 11 FA-resistant strains): 2–8 fold
- MIC ([9]; FA-resistant strain FA-4X-A, EF-G T385N): 2 µg/mL (≈ 3.68 µM)
- MIC ([9]; FA-resistant strain FA-4X-B, EF-G T385N): 2 µg/mL (≈ 3.68 µM)
- MIC ([9]; FA-resistant strain FA-8X-A, EF-G T385N): 2 µg/mL (≈ 3.68 µM)
- MIC ([9]; FA-resistant strain FA-8X-B, EF-G R464L): 8 µg/mL (≈ 14.7 µM)
- MIC ([9]; FA-resistant strain FA-16X-A, EF-G H457Y): 64 µg/mL (≈ 118 µM)
- MIC ([9]; FA-resistant strain FA-32X-A, EF-G F88L): 128 µg/mL (≈ 236 µM)
- MIC ([9]; FA-resistant strain FA-32X-B, EF-G P406L): 4 µg/mL (≈ 7.37 µM)
- MIC ([9]; FA-resistant strain FA-32X-C, EF-G H457L): 128 µg/mL (≈ 236 µM)
- MIC ([9]; FA-resistant strain FA-32X-D, EF-G T436I): 2 µg/mL (≈ 3.68 µM)
- MIC ([9]; FA-resistant strain FA-32X-E, EF-G H457N): 128 µg/mL (≈ 236 µM)
- MIC ([9]; FA-resistant strain FA-32X-F, EF-G D434N): 32 µg/mL (≈ 59 µM)
- fold increase in MIC from wild-type (WT) S. aureus ([10]; highest MIC of colonies generated from FA-CP): 512 fold
- highest MIC observed for colonies generated from FA-CP ([10]; resistance mutants generated at 32X the MIC): 64 µg/mL
- MIC for FA-CP ([10]; strain FA-CP-32X-1, EF-G H457Y): 32 µg/mL
- MIC for FA-CP ([10]; strain FA-CP-32X-2, EF-G H457Y): 64 µg/mL
- MIC for FA-CP ([10]; strain FA-CP-32X-3, EF-G H457Y): 64 µg/mL
- MIC for FA-CP ([10]; strain FA-CP-32X-4, EF-G H457Y): 32 µg/mL
- MIC for FA-CP ([10]; strain FA-CP-32X-5, EF-G H457Y): 64 µg/mL
- MIC for FA-CP ([10]; strain FA-CP-32X-6, EF-G H457Y): 64 µg/mL
- MIC for FA-CP ([10]; strain FA-CP-32X-7, EF-G H457Y): 64 µg/mL
- MIC for FA-CP ([10]; strain FA-CP-32X-8, EF-G H457Y): 64 µg/mL
- MIC for FA-CP ([10]; strain FA-CP-32X-9, EF-G H457Y): 32 µg/mL
- MIC for FA-CP ([10]; strain FA-CP-32X-10, EF-G D434N): 32 µg/mL
- MIC for FA-CP ([10]; strain FA-CP-32X-11, EF-G H457Y): 32 µg/mL
- MIC for FA-CP ([10]; strain FA-CP-32X-12, EF-G D434N): 32 µg/mL
- MIC for FA-CP ([10]; strain FA-CP-32X-13, EF-G H457Y): 64 µg/mL
- MIC for FA-CP ([10]; strain FA-CP-32X-14, EF-G H457Y): 32 µg/mL
- MIC for FA-CP ([10]; strain FA-CP-32X-15, EF-G H457Y): 64 µg/mL
- MIC for FA-CP ([10]; strain FA-CP-32X-16, EF-G F88L): 64 µg/mL
- MIC for FA-CP ([10]; strain FA-CP-32X-17, EF-G F88L): 64 µg/mL
- MIC for FA-CP ([10]; strain FA-CP-32X-18, EF-G H457Y): 64 µg/mL
- MIC for FA-CP ([10]; strain FA-CP-32X-19, EF-G H457Y): 32 µg/mL
- MIC for FA-CP ([10]; strain FA-CP-32X-20, EF-G H457Y): 32 µg/mL
- resistance frequency relative to FA (S. aureus ATCC 29213 [11]): modest improvement in resistance frequency at 2 and 32X the MIC
- shift in MIC in 50% human serum compared to FA (S. aureus): very similar
- pIC50 ([2]; HFF-1 cells, 72 h): < 4.30
- activity against clinical isolates of S. aureus [3]: no cross-resistance with vancomycin and retained potent activity
- MIC (S. aureus ATCC BAA-1721): 8 µg/mL (≈ 14.7 µM)
- MIC (E. faecium ATCC 19434; sensitive strain E. faecium ATCC 19434): 2 µg/mL (≈ 3.68 µM)
- activity against VRE clinical isolates [4]: retained potent activity
- bacterial burden in thigh (S. aureus (FA-32X-B)): reductions in bacterial burden
- tolerability in mice, multiple doses ([12]; 50 mg/kg, intraperitoneal injection, once-a-day for 4 days): well tolerated
- tolerability in mice, single dose ([12]; single dose of 50 mg/kg, IP): well tolerated

- MIC fold worse than FA (S. aureus ATCC 29213 [1]): 4–8 fold
SMILES: CC(=O)OC1CC2(C)C(CC(O)C3C4(C)CCC(=O)C(C)C4CCC32C)C1=C(CCC=C(C)C)C(=O)O (stereo not shown) [compound 5]

- MIC fold worse than FA (S. aureus ATCC 29213 [1]): 4–8 fold
SMILES: CC(=O)OC1CC2(C)C(CC(=O)C3C4(C)CCC(O)C(C)C4CCC32C)C1=C(CCC=C(C)C)C(=O)O (stereo not shown) [compound 10]

SMILES: CC(=O)OC1CC2(C)C(CC(O)C3C4(C)CCC(O)C(C)C4CCC32C)C1=C(CCC=C1CCCCC1)C(=O)O (stereo not shown) [compound 26]
- MIC (S. aureus ATCC 29213 [1]; S. aureus ATCC 29213, CLSI): 0.125 µg/mL (≈ 0.225 µM)
- antibacterial activity relative to FA (S. aureus ATCC 29213 [1]): equipotent activity to FA
- resistance frequency relative to FA (S. aureus ATCC 29213 [11]): only displayed an improvement at 32X the MIC
- shift in MIC in 50% human serum compared to FA (S. aureus): very similar
- pIC50 ([2]; HFF-1 cells, 72 h): < 4.30

SMILES: CC(=O)O[C@H]1C[C@@]2(C)[C@@H](C[C@@H](O)[C@H]3[C@@]4(C)CC[C@@H](O)[C@@H](C)[C@@H]4CC[C@@]32C)/C1=C(\CCC=C1CCOCC1)C(=O)O [compound 27]
- MIC (S. aureus ATCC 29213 [1]; S. aureus ATCC 29213, CLSI): 0.125 µg/mL (≈ 0.224 µM)
- antibacterial activity relative to FA (S. aureus ATCC 29213 [1]): equipotent activity to FA
- resistance frequency relative to FA (S. aureus ATCC 29213 [11]): worse resistance frequency relative to FA
- shift in MIC in 50% human serum compared to FA (S. aureus): very similar
- pIC50 ([2]; HFF-1 cells, 72 h): < 4.30

SMILES: CC(=O)OC1CC2(C)C(CC(O)C3C4(C)CCC(O)C(C)C4CCC32C)C1C(CCCC(C)C)C(=O)O (stereo not shown) [compound 28]
- antibacterial activity relative to FA (S. aureus ATCC 29213 [1]): modest decreases in potency relative to FA

SMILES: CC(=O)O[C@H]1C[C@@]2(C)[C@@H](C[C@@H](O)[C@H]3[C@@]4(C)CC[C@@H](O)[C@@H](C)[C@@H]4CC[C@@]32C)/C1=C(\CCC=C(C)C)C(=O)O [sodium fusidate]
- tolerability in mice, single dose ([5]; ip, 50 mg/kg): well tolerated

SMILES: CN[C@H](CC(C)C)C(=O)N[C@H]1C(=O)N[C@@H](CC(N)=O)C(=O)N[C@H]2C(=O)N[C@H]3C(=O)N[C@H](C(=O)N[C@H](C(=O)O)c4cc(O)cc(O)c4-c4cc3ccc4O)[C@H](O)c3ccc(c(Cl)c3)Oc3cc2cc(c3O[C@@H]2O[C@H](CO)[C@@H](O)[C@H](O)[C@H]2O[C@H]2C[C@](C)(N)[C@H](O)[C@H](C)O2)Oc2ccc(cc2Cl)[C@H]1O [vancomycin]
- MIC [4]: 512 µg/mL (≈ 353 µM)
